IC50 and Activity data for 25 compounds are collected here from ChEMBL document CHEMBL1806417, “Antiproliferative activity and QSAR studies of a series of new 4-aminomethylidene derivatives of some pyrazol-5-ones” (Bioorg Med Chem Lett, 2011).

The IC50 is the point on the concentration scale where inhibition reaches its midpoint.

The test system of test [1] is MDA-MB-361. Briefly: Antiproliferative activity against human MDA-MB-361 cells assessed as cell survival after 72 hrs by MTT assay. It counts as functional, cell-based. Particulars: MDA-MB-361, 72 h. The procedure, abridged: (§1)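 Monolayer cultures in RPMI-1640 with L-glutamine (3 mM), 10% heat-inactivated FBS, 25 mM Hepes, pH 7.2, and extra glucose (1.11 g/L), at 37°C and 5% CO2. Seeding was 7000 cells/well for MDA-MB-361 and 3000 cells/well for MDA-MB-453. After 24 h, five two-fold dilutions were added for 72 h. MTT readout (Ohno–Abe modification). IC50 was read from the survival-versus-concentration curve; mean ± SD of three independent experiments.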

The subject of test [2] is MDA-MB-453. The test can be described thus: Antiproliferative activity against human MDA-MB-453 cells assessed as cell survival after 72 hrs by MTT assay. Particulars: MDA-MB-453, 72 h. It counts as functional, cell-based. A digest of the protocol:
as §1
Background: Tetrazolium dyes change colour on reduction, which living cells bring about.

In test [3] the test system is MS-1. Briefly: Antiangiogenic activity in mouse MS1 cells assessed as inhibition tube-like structure formation at 10 uM after 12 hrs by microscopy.
Test [4] relates to MDA-MB-453. Briefly: Cell cycle arrest in human MDA-MB-453 cells assessed as accumulation at sub-G1 phase at 2 times IC50 after 24 hrs using propidium iodide staining by flow cytometry. It counts as functional, cell-based. A digest of the protocol: (§2)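 Cells were seeded at 3 × 10⁵ per well and treated or left untreated for 24 h. They were trypsinized and fixed overnight in ice-cold 70% ethanol at -20°C, then washed in PBS. RNase was applied at 37°C for 30 min, followed by propidium iodide for at least 30 min. DNA content and cell-cycle distribution were measured by FACScan flow cytometry on at least 10,000 cells per sample.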
(In general: A flow cytometer gives signals particle by particle.)

In test [5] the test system is MS-1. Briefly: Antiangiogenic activity in mouse MS1 cells assessed as inhibition tube-like structure formation at 30 uM after 12 hrs by microscopy. It counts as functional, cell-based.
Test [6] has as its system MS-1. The test can be described thus: Antiangiogenic activity in mouse MS1 cells assessed as inhibition tube-like structure formation at 3 uM after 12 hrs by microscopy. It counts as functional, cell-based.
Test [7] concerns MS-1. Briefly: Antiangiogenic activity in mouse MS1 cells assessed as inhibition tube-like structure formation at 3 uM after 12 hrs by microscopy.
Test [8] has as its system MDA-MB-361. Briefly: Cell cycle arrest in human MDA-MB-361 cells assessed as accumulation at S phase at 2 times IC50 after 24 hrs using propidium iodide staining by flow cytometry (Rvb =15.72 %). It counts as functional. The procedure, abridged:
as §2

In test [9] the test system is MDA-MB-361. Briefly: Cell cycle arrest in human MDA-MB-361 cells assessed as accumulation at sub-G1 phase at 2 times IC50 after 24 hrs using propidium iodide staining by flow cytometry (Rvb =2.21 %). It counts as functional. A digest of the protocol: as §2
Test [10] deals with MDA-MB-361. The test can be described thus: Cell cycle arrest in human MDA-MB-361 cells assessed as accumulation at G2/M phase at 2 times IC50 after 24 hrs using propidium iodide staining by flow cytometry (reference value: 14.15 %). It counts as functional. The procedure, abridged: as §2
The subject of test [11] is MDA-MB-361. Briefly: Cell cycle arrest in human MDA-MB-361 cells assessed as accumulation at G1 phase at 2 times IC50 after 24 hrs using propidium iodide staining by flow cytometry (Rvb =64.36 %). It counts as functional. The procedure, abridged:
as §2

Test [12] has as its system MS-1. The test can be described thus: Antiangiogenic activity in mouse MS1 cells assessed as inhibition tube-like structure formation at 10 uM after 12 hrs by microscopy. It counts as functional, cell-based.

SMILES strings stand for the structures. Calls of active or inactive are those of the source. No cut-off for these calls is given here.

On to `O=C1NN=C(c2ccccc2)/C1=C/N[C@@H](Cc1ccc(O)cc1)C(=O)O`, for which the IC50 amounted to 61.1 µM with MDA-MB-361 [1] and 29.8 µM in the test with MDA-MB-453 [2]. Besides, the outcome in the test on MS-1 [3] was inactive.
`O=C(O)[C@H](Cc1c[nH]cn1)N/C=C1\C(=O)N(c2ccccc2)N=C1c1ccccc1`: the result in the test with MDA-MB-453 [4] was Active. The outcome with MS-1 [5] was inactive. Further, the figures for the IC50 in the test with MDA-MB-361 [1] and in the test on MDA-MB-453 [2] were 87.2 µM and 71.1 µM, respectively.
As for `O=C1NN=C(c2ccccc2)/C1=C/N[C@@H](Cc1ccccc1)C(=O)O`, the results for the IC50 with MDA-MB-361 [1] and in the test on MDA-MB-453 [2] were 67 µM and 94.8 µM, respectively. In addition, the result in the test with MS-1 [3] was inactive.
Take `O=C1/C(=C\Nc2cc(-c3ccccc3)[nH]n2)C(c2ccccc2)=NN1c1ccccc1`: the outcome with MDA-MB-453 [4] and in the test with MS-1 [6] was Active. Besides, the IC50 worked out at 12.2 µM with MDA-MB-361 [1] and 8.75 µM with MDA-MB-453 [2].
Regarding `O=C1NN=C(c2ccccc2)/C1=C/Nc1cc(-c2ccco2)[nH]n1`, the figures for the IC50 in the test with MDA-MB-361 [1] and with MDA-MB-453 [2] were 63.7 µM and 20.9 µM, respectively. In addition, in the test with MS-1 [3], the result was inactive.
Regarding `O=C(O)[C@H](Cc1ccccc1)N/C=C1\C(=O)N(c2ccccc2)N=C1c1ccccc1`, the result with MDA-MB-453 [4] and with MS-1 [6] was Active. In addition, the IC50 in the test with MDA-MB-361 [1] was determined as 11.5 µM; in the test with MDA-MB-453 [2] it was 10.4 µM.
Turning to `O=C1NN=C(c2ccccc2)/C1=C/N[C@@H](CO)C(=O)O`, the result in the test on MS-1 [5] was Active. Moreover, the IC50 in the test with MDA-MB-361 [1] amounted to 105 µM; in the test on MDA-MB-453 [2], 23.7 µM.
On to `O=C(O)[C@H](Cc1ccc(O)cc1)N/C=C1\C(=O)N(c2ccccc2)N=C1c1ccccc1`, for which, in the test with MDA-MB-453 [4], the result was Active. Further, in the test with MS-1 [7], the result was inactive. Besides, the IC50 in the test with MDA-MB-361 [1] was determined as 24.8 µM; with MDA-MB-453 [2], 10.9 µM.
Turning to `Cc1cc(N/C=C2\C(=O)N(c3ccccc3)N=C2c2ccccc2)n[nH]1`, the outcome in the test with MDA-MB-453 [4] and in the test on MS-1 [6] was Active. In addition, the Activity came to 11.64% in the test on MDA-MB-361 [8], 19.43% in the test with MDA-MB-361 [9], 14.12% with MDA-MB-361 [10] and 46.79% in the test on MDA-MB-361 [11]. Also, the IC50 in the test on MDA-MB-361 [1] is 9.98 µM; with MDA-MB-453 [2] it was 10.2 µM.
As for `CSC[C@H](N/C=C1\C(=O)N(c2ccccc2)N=C1c1ccccc1)C(=O)O`, the outcome with MDA-MB-453 [4] was Active. Besides, the outcome with MS-1 [7] was inactive. The IC50 in the test with MDA-MB-361 [1] worked out at 14.2 µM; with MDA-MB-453 [2] it was 9.46 µM.
On to `O=C(O)[C@H](CO)N/C=C1\C(=O)N(c2ccccc2)N=C1c1ccccc1`, for which, in the test on MDA-MB-453 [4], the outcome was Active. For the same compound, the IC50 in the test with MDA-MB-361 [1] turned out to be 52.8 µM; in the test on MDA-MB-453 [2] it was 49 µM. In addition, the result in the test on MS-1 [3] was inactive.
On to `O=C1/C(=C\Nc2cc[nH]n2)C(c2ccccc2)=NN1c1ccccc1`, for which the result in the test on MDA-MB-453 [4] and with MS-1 [12] was Active. Besides, the Activity in the test on MDA-MB-361 [8] came to 7.81%; in the test on MDA-MB-361 [9], 21.55%; with MDA-MB-361 [10], 15.58%; with MDA-MB-361 [11] it was 47.94%. The IC50 in the test on MDA-MB-361 [1] came to 51 µM; with MDA-MB-453 [2], 34.7 µM.
For `CCOC(=O)c1c[nH]nc1N/C=C1\C(=O)NN=C1c1ccccc1`, the outcome with MS-1 [7] was inactive. Also, the IC50 in the test with MDA-MB-361 [1] came to 121 µM; with MDA-MB-453 [2], 74.6 µM.
With `O=C(O)[C@@H](Cc1ccccc1)N/C=C1\C(=O)N(c2ccccc2)N=C1c1ccccc1`, the result with MDA-MB-453 [4] was Active. Also, in the test on MS-1 [7], the outcome was inactive. In addition, the IC50 in the test on MDA-MB-361 [1] came to 11.9 µM; in the test on MDA-MB-453 [2], 9.66 µM.
The matching figures for `CSCC[C@H](N/C=C1\C(=O)N(c2ccccc2)N=C1c1ccccc1)C(=O)O`: “Active”, “inactive”, 12.5 µM and 9.43 µM.
With `CSCC[C@H](N/C=C1\C(=O)NN=C1c1ccccc1)C(=O)O`, in the test with MS-1 [5], the result was Active. For the same compound, the IC50 with MDA-MB-361 [1] came out at 105 µM; in the test with MDA-MB-453 [2] it was 42.1 µM.
`Cc1cc(N/C=C2\C(=O)NN=C2c2ccccc2)n[nH]1`: the outcome with MS-1 [5] was Active. For the same compound, the values for the IC50 in the test on MDA-MB-361 [1] and with MDA-MB-453 [2] were 96 µM and 93 µM, respectively.
Consider `CSC[C@H](N/C=C1\C(=O)NN=C1c1ccccc1)C(=O)O`, for which the result in the test on MS-1 [5] was Active. Further, the IC50 in the test with MDA-MB-361 [1] came out at 97.4 µM; with MDA-MB-453 [2], 105 µM.
Consider `CCOC(=O)c1c[nH]nc1N/C=C1\C(=O)N(c2ccccc2)N=C1c1ccccc1`, for which, in the test on MDA-MB-453 [4], the result was Active. The result in the test with MS-1 [7] was inactive. The IC50 in the test with MDA-MB-361 [1] is 24.7 µM; in the test on MDA-MB-453 [2], 19.4 µM.
Consider `O=C1NN=C(c2ccccc2)/C1=C/N[C@@H](Cc1c[nH]c2ccccc12)C(=O)O`, for which the outcome in the test on MS-1 [5] was Active. For the same compound, the IC50 worked out at 93.6 µM with MDA-MB-361 [1] and 41.7 µM in the test on MDA-MB-453 [2].
Take `O=C1/C(=C\Nc2cc(-c3ccco3)[nH]n2)C(c2ccccc2)=NN1c1ccccc1`: the outcome with MDA-MB-453 [4] and in the test with MS-1 [6] was Active. Further, the Activity with MDA-MB-361 [8] came out at 7.33%; with MDA-MB-361 [9], 21.95%; with MDA-MB-361 [10] it was 13.9%; in the test with MDA-MB-361 [11], 51.38%. Moreover, the IC50 in the test with MDA-MB-361 [1] was found to be 13.4 µM; with MDA-MB-453 [2] it was 12.4 µM.
Consider `O=C1NN=C(c2ccccc2)/C1=C/Nc1cc[nH]n1`, for which the result in the test on MS-1 [5] was inactive. The results for the IC50 with MDA-MB-361 [1] and in the test with MDA-MB-453 [2] were 95.3 µM and 74.9 µM, respectively.
With `O=C1NN=C(c2ccccc2)/C1=C/N[C@@H](Cc1c[nH]cn1)C(=O)O`, the outcome with MS-1 [5] was Active. Moreover, the IC50 came to 113 µM with MDA-MB-361 [1] and 73.9 µM in the test with MDA-MB-453 [2].
On to `O=C(O)[C@H](Cc1c[nH]c2ccccc12)N/C=C1\C(=O)N(c2ccccc2)N=C1c1ccccc1`, for which the result with MDA-MB-453 [4] was Active. The results for the IC50 in the test with MDA-MB-361 [1] and in the test on MDA-MB-453 [2] were 33.9 µM and 9.75 µM, respectively. The result with MS-1 [3] was inactive.
With `O=C1NN=C(c2ccccc2)/C1=C/Nc1cc(-c2ccccc2)[nH]n1`, the IC50 with MDA-MB-361 [1] came to 42.7 µM; in the test on MDA-MB-453 [2], 11.5 µM. Besides, the result in the test with MS-1 [3] was inactive.
